The results in this text go back to ChEMBL document CHEMBL1275350, “First in class, potent, and orally bioavailable NADPH oxidase isoform 4 (Nox4) inhibitors for the treatment of idiopathic pulmonary fibrosis” (J Med Chem, 2010).

Structures are written as SMILES.

In series [1] the test system is Plasma. As to the kind of experiment: Unbound fraction in Sprague-Dawley rat 50% plasma protein. The series is classed as ADME, cell-free.
Series [2] deals with MAO-B (Homo sapiens, UniProt P27338). Briefly: Inhibition of MAO-B at 10 uM.
Chain of MAO-B (P27338 whole entry, canonical isoform): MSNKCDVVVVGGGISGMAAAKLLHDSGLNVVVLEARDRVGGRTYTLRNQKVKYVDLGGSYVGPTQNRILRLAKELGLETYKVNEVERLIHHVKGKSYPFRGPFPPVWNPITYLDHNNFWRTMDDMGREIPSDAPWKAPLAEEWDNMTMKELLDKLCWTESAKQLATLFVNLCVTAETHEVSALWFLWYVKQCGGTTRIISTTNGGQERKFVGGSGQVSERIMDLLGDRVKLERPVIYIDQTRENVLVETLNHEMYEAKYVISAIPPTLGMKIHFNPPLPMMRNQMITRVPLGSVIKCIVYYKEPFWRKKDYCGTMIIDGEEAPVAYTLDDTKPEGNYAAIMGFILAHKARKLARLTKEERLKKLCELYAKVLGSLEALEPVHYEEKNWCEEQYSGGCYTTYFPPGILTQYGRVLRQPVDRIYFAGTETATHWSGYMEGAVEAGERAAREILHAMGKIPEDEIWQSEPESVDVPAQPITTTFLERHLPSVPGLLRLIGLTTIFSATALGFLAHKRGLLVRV
In series [3] the target is Phosphatidylinositol 4,5-bisphosphate 3-kinase catalytic subunit gamma isoform (Homo sapiens) (UniProt P48736). Briefly: Inhibition of PI3Kgamma at 10. The settings on record: concentration not given here.
Chain of Phosphatidylinositol 4,5-bisphosphate 3-kinase catalytic subunit gamma isoform (Homo sapiens) (P48736 whole entry, looked up, canonical isoform): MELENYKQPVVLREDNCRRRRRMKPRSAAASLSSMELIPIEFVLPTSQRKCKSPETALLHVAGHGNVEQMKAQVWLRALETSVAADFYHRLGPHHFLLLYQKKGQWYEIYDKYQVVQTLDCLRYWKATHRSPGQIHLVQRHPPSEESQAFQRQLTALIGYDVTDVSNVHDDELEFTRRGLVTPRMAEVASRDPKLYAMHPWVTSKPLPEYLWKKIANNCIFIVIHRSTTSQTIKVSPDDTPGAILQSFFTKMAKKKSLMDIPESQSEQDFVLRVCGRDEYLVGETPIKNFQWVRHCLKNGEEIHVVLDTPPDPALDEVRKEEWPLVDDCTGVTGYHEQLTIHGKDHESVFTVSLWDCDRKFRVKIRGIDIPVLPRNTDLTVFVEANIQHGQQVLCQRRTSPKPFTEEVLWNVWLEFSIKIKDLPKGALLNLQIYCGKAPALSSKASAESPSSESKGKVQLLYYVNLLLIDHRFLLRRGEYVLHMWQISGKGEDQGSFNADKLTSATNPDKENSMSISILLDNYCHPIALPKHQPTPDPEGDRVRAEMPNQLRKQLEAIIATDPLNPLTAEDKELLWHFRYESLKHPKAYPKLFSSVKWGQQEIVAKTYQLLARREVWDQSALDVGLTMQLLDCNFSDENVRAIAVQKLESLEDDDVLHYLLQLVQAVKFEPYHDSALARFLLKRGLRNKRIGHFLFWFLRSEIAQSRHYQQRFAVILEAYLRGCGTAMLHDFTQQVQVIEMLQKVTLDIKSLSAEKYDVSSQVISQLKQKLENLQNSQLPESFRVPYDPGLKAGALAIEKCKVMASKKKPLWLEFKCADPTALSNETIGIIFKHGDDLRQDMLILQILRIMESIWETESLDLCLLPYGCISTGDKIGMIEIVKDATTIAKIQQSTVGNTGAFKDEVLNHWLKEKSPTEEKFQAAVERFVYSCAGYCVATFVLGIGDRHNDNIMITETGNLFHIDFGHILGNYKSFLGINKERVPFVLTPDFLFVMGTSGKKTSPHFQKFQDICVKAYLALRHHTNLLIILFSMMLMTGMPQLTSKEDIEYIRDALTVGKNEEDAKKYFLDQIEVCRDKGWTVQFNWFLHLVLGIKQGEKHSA
For series [4], the species on record is Rattus norvegicus. Briefly: Inhibition of rat AMPK at 10 uM.
Series [5] in a line: Cmax in Sprague-Dawley rat at 5 mg/kg, iv. Format: ADME, organism-based. Also noted: dose 5 mg/kg, route intravenous. The settings on record: in vivo. In short, it runs like this:
(§1)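 Parallel design with six male rats: three given 5 mg/kg iv in EDPW (10% EtOH, 10% DMA, 30% PG, 50% water), three given 10 mg/kg orally in aqueous 0.5% CMC with 0.25% Tween 20. Carotid cannula blood sampled up to 24 h. Plasma levels by LC/MS/MS (LLOQ 1.00 ng/mL). Noncompartmental analysis.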

The target in series [6] is Cytochrome P450 3A4 (Homo sapiens, UniProt P08684). Briefly: Inhibition of human CYP3A4. The series is classed as ADME. In short, it runs like this: (§2)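 Recombinant human CYP isoforms with isoform-specific probe substrates and NADPH. Compound at 0.1–25 μM, final DMSO 0.3%. Metabolites measured by mass spectrometry, except CYP1A2, which used a fluorescent metabolite. IC50 derived from the decrease in metabolite formation compared with vehicle control.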
Chain of Cytochrome P450 3A4 (P08684 whole entry, canonical isoform): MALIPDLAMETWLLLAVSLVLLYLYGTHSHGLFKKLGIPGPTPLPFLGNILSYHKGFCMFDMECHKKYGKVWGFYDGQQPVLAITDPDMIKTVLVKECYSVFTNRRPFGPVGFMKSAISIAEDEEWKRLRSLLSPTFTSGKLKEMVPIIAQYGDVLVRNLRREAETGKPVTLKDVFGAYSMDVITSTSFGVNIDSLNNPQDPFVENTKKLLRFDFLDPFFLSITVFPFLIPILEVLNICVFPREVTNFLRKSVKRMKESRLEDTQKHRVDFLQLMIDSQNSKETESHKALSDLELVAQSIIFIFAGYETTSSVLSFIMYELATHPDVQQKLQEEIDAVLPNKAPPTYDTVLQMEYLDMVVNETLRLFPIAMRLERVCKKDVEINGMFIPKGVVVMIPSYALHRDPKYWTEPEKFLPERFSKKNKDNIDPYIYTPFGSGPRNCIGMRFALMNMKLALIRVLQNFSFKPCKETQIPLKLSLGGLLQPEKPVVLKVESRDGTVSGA

Series [7] in a line: Oral bioavailability in Sprague-Dawley rat at 10 mg/kg. Format: ADME, organism-based. The following applies: in vivo. In short, it runs like this:
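Parallel design in male rats, three per group. Group 1: 5 mg/kg iv in EDPW (10% EtOH, 10% DMA, 30% PG, 50% water). Group 2: 10 mg/kg oral in aqueous 0.5% CMC with 0.25% Tween 20. Carotid cannula blood drawn up to 24 h. Plasma measured by LC/MS/MS (LLOQ 1.00 ng/mL), noncompartmental analysis.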

Series [8] is described as follows: Permeability across human Caco-2 cell membrane at 10 uM after 2 hrs. The series is classed as ADME, cell-based. In short, it runs like this: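 Caco-2 monolayers grown 20 days in DMEM, used when TEER >800 Ω·cm2. Dosed at 10 μM final in HBSS pH 6.5 with 1% DMSO, apical-to-basolateral and basolateral-to-apical. Incubated 2 h at 37 °C, both compartments sampled, LC-MS/MS with five-point calibration. Papp = (dQ/dt)/(C0A).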

The nature of series [9]: Inhibition of calcium channel at 10 uM.
Series [10] in a line: Intrinsic clearance in human liver microsomes assessed as per mg of protein at 0.5 uM. The series is classed as ADME, Microsome. In short, it runs like this: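 Phase I stability assay in pooled liver microsomes (human: male and female; rat: male Sprague-Dawley). Microsomes at 0.5 mg/mL final in 0.1 M phosphate pH 7.4. Compound 0.5 μM final, 0.25% DMSO. Preincubated at 37 °C, reaction started with 1 mM NADPH. Sampled at 0, 5, 15, 30 and 45 min, with a 45 min minus-NADPH control. Methanol quench with internal standard, LC/MS-MS, intrinsic clearance calculated.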
(In general: Microsomes from liver hold many membrane-bound enzymes, among them those of drug oxidation.)

Series [11] concerns the target Myeloperoxidase (Homo sapiens) (UniProt P05164). As to the kind of experiment: Inhibition of human myeloperoxidase at 10 uM.
Series [12] has as its target Dual specificity mitogen-activated protein kinase kinase 1 (Homo sapiens) (UniProt Q02750). As to the kind of experiment: Inhibition of human MEK1 at 10 uM.
Series [13] addresses Protein kinase C alpha type (Homo sapiens) (UniProt P17252). Briefly: Inhibition of human PKCalpha at 10 uM.
In series [14] the target is Phosphatidylinositol 4,5-bisphosphate 3-kinase catalytic subunit beta isoform (Homo sapiens) (UniProt P42338). Briefly: Inhibition of PI3Kbeta at 10. The following applies: concentration not given here.
Series [15] is described as follows: Genotoxicity in Salmonella Typhimurium at 100 uM by mini Ames test. Format: toxicity. The following applies: salmonella enterica subsp. enterica serovar typhimurium. Background: The Ames test uses bacterial strains that need an amino acid and regain growth without it when mutated back.
Series [16] is described as follows: Inhibition of chloride channel at 10 uM.
The target of series [17] is Cytochrome P450 2C19 (Homo sapiens, UniProt P33261). As to the kind of experiment: Inhibition of human CYP2C19. The series is classed as ADME. In short, it runs like this:
as §2

Series [18] is described as follows: AUC (infinity) in Sprague-Dawley rat at 10 mg/kg, po. Format: ADME, organism-based. Also noted: time infinity, dose 10 mg/kg, route oral. The following applies: plasma. In short, it runs like this:
as §1

Series [19] deals with Xanthine dehydrogenase/oxidase (Homo sapiens, UniProt P47989). As to the kind of experiment: Inhibition of xanthine oxidase by in vitro enzymatic assay in presence of xanthine. In short, it runs like this:
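Cell-free Amplex Red read-out: xanthine oxidase incubated in PBS with Amplex Red, HRP and cofactors; ROS production started by adding xanthine. Compound at rising concentrations from 1 nM to 100 μM, 20 min at 37 °C, then read on a plate reader. Background taken without enzyme or without agonist. Ki by Cheng-Prusoff, mean of at least three experiments run in triplicate.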

The nature of series [20]: Inhibition of sodium channel at 10 uM.
Series [21] addresses Endothelin-1 receptor (Homo sapiens) (UniProt P25101). As to the kind of experiment: Inhibition of human ET-A receptor at 10 uM.
In series [22] the target is NADPH oxidase 1 (Homo sapiens, UniProt Q9Y5S8). As to the kind of experiment: Inhibition of human NOX1 overexpressed in […] cell membrane assessed as ROS production by cell free assay in presence of NADPH. The following applies: in the assay text read “T-REx-CHO cell membrane” for “human PMN cell membrane”. In short, it runs like this: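 Membranes from T-REx-CHO cells stably co-transfected with human NOX1, p22, NOXA1 and NOXO1, induced with tetracycline (1 μg/mL, 24 h), prepared on a 17/40% sucrose gradient. Incubated in PBS with Amplex Red, HRP and cofactors, then NADPH added. Compound at 1 nM–100 μM, 20 min at 37 °C. Ki by Cheng-Prusoff, at least three experiments in triplicate.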
Chain of NADPH oxidase 1 (Q9Y5S8 whole entry): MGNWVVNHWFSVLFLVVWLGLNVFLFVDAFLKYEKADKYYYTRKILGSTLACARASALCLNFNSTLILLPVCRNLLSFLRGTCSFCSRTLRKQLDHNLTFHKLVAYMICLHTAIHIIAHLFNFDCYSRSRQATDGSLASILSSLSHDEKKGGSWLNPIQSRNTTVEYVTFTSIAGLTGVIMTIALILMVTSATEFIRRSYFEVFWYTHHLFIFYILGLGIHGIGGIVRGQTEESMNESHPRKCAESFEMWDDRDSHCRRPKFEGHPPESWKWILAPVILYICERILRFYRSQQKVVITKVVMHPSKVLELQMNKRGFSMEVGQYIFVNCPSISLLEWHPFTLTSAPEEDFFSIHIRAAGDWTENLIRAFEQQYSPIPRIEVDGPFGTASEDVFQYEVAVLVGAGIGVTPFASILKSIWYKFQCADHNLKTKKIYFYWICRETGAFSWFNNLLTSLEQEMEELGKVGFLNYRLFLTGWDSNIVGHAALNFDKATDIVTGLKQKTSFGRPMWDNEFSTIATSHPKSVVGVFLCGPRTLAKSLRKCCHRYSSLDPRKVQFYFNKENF

Chain of Myeloperoxidase (Homo sapiens) (P05164 165-273 limits assumed): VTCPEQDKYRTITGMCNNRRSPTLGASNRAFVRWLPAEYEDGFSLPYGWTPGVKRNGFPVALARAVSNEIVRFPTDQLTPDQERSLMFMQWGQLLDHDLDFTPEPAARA
Chain of Myeloperoxidase (Homo sapiens) (P05164 279-745 limits assumed): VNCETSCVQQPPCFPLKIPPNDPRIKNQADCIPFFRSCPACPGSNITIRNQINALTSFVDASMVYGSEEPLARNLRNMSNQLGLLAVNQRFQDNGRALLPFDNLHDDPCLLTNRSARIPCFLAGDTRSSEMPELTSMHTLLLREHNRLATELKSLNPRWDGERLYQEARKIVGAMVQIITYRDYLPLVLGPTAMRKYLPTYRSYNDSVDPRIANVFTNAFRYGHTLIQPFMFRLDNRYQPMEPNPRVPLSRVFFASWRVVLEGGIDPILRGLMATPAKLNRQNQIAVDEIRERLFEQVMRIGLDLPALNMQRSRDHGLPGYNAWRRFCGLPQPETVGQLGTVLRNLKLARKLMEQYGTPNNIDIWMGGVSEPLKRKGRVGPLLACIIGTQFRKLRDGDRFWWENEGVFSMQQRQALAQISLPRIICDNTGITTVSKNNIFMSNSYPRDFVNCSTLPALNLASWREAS
Chain of Endothelin-1 receptor (Homo sapiens) (P25101 whole entry): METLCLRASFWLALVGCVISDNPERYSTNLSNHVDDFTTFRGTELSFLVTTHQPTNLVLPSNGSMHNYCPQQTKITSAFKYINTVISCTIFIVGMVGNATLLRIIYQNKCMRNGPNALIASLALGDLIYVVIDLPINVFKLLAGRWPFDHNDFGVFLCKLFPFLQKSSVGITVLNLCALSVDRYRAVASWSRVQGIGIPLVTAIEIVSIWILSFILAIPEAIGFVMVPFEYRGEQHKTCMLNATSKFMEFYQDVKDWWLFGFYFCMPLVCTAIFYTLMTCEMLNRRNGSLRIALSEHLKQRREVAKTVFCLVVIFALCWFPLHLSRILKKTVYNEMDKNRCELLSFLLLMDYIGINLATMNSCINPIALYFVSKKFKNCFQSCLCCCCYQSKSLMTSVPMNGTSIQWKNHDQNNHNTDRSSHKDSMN
Chain of Xanthine dehydrogenase/oxidase (P47989 whole entry): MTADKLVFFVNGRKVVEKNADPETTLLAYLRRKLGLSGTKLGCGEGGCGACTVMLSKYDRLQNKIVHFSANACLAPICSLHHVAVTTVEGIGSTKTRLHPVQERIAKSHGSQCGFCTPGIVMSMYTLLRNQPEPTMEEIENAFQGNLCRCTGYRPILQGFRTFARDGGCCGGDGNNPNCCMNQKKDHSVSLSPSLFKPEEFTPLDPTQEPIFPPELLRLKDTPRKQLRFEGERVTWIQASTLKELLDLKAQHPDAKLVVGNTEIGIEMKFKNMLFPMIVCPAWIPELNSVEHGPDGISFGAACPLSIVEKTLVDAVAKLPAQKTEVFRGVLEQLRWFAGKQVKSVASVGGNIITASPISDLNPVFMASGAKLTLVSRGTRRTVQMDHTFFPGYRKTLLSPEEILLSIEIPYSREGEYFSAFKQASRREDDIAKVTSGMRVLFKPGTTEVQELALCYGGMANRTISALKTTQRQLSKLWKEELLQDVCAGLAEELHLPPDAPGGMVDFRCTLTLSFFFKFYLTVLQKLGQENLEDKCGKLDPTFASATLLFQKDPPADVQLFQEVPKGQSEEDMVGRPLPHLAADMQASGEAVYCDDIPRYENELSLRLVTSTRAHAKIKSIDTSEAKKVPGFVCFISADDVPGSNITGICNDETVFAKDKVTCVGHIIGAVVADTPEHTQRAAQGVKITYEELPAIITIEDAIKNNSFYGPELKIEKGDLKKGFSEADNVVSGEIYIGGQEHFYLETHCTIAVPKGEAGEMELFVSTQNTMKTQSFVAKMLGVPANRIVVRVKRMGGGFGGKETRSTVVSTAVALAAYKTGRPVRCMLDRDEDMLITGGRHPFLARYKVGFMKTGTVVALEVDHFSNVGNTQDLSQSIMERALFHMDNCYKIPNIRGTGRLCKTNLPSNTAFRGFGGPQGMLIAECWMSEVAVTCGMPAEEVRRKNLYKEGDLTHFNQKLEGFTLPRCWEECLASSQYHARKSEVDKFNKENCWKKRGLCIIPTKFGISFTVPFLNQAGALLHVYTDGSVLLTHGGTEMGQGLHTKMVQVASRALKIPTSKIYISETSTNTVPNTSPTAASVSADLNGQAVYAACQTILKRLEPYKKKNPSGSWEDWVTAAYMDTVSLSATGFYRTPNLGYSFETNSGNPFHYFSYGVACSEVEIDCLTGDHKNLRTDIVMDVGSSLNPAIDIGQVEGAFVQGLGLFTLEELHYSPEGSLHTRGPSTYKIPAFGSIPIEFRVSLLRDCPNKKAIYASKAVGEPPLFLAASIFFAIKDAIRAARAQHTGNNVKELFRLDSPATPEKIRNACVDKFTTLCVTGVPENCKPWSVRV

Usually inhibition stands for the change of the read-out against control, counted positive when it falls. The Cmax is the highest concentration seen after dosing. What is called IC50 is the midpoint of a concentration-inhibition curve. Lower therefore signals greater potency in that assay. As usually defined, the bioavailability is dose-corrected exposure relative to a reference, in per cent. Low values mean little systemic uptake, high ones much systemic uptake. By Papp is commonly meant a coefficient for how fast a substance crosses the barrier. Lower therefore signals poor permeation. What is called microsomal CLint is the capacity of the preparation to metabolise the compound, expressed as a volume cleared per time. The AUC(0-inf) is the area under the concentration-time curve extrapolated to infinity. A lower AUC(0-inf) goes with low exposure. As usually defined, the Ki is the equilibrium dissociation constant of an inhibitor or competing ligand from its target. Regarding `Cc1c2c(=O)n(-c3ccccc3Cl)[nH]c2cc(=O)n1Cc1ccccn1`, the Fu in [1] was 20.5%. In series [2], this molecule displayed an inhibition at 10 µM of 0%. In addition, the inhibition in series [3], in [4], in series [9], in [11], in series [12] and in [13] was 0% each time. Besides, the inhibition came out at 0% in series [14], 0% in [16], 4% in series [20] and 0% in series [21]. For the same molecule, the Cmax in series [5] was determined as 12100 ng/mL. Besides, the values for the concentration for half-maximal inhibition (IC50) in [6] and in [17] were 20.9 µM and above 25 µM, respectively. For the same molecule, the bioavailability in series [7] turned out to be 54%. Moreover, the Papp at 2 h, 10 µM in [8] was 21.4 ×10⁻⁶ cm/s. In addition, the intrinsic metabolic clearance (microsomal CLint) at 0.5 µM in [10] stood at 24.8 µL/min/mg. Besides, in [15], the Activity result is “Non-toxic”. Besides, the AUC(0-inf) in series [18] is 10900 ng·h/mL. Also, the inhibitory constant (Ki) in series [19] is above 30 µM; in series [22], 0.16 µM.
